From PubChem
Hits are enriched below; roughly 3% of the tested compounds scored in any of these assays.
Yeast superoxide = lowers age-related superoxide in aged yeast cells. S. cerevisiae aged cells, superoxide DHE fluorescence; stronger effect = lower value. 330,000 tested, 0.18% active. AID 2690. superoxide response (% of plate mean), % at 10 µM;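 active = superoxide response under a set limit, about three screen SD below normal, cut at about 65% in these data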;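 note: yeast aged for seven days with compound at 30 °C before DHE staining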
V-ATPase pHluor = alters yeast V-ATPase proton transport; AID 504577; 350,000 tested, 0.37% active; response, % at 10 µM; S. cerevisiae, pHLuorin cytosolic pH fluorescence; in the data active = response mostly above about 7.3%, no sharp cut-off; inactive = mostly below about 5.4%; note: actives read high
AI-2 QS modul = Vibrio harveyi AI-2 quorum sensing modulation | activity change, % at 7.5 µM | 300,000 tested, 0.4% active | Vibrio harveyi JMH597 AI-2 luminescence/OD600 ratio, 9 h; stronger effect = lower value; strain lacks LuxN and CqsS sensors; 0 = neutral-control median; in the data active = activity change below about -75%, passing the limit was not always enough;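 note: luminescence divided by OD600 gain over 9 h not by final OD600 alone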
HIF act = HIF pathway transcriptional activation; U2OS HRE-luciferase reporter, luminescence; normalized: DMSO 0%, desferrioxamine 100%; 300,000 tested, 0.32% active; activation, % at 7.5 µM (by protocol);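 active = mean activation of at least 10% of the iron chelator positive control signal, with at least half of replicates also reaching 10%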
T cruzi repl = blocks replication of Trypanosoma cruzi | 300,000 tested, 1.4% active | T. cruzi beta-gal in NIH3T3, luminescence, 90 h | inhibition, % (concentration not given with the values);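 active = mean inhibition across valid replicates above about 55%, limit read from the data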;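 note: signal also drops with host cell toxicity which is not excluded here; higher percent means less beta-gal luminescence so fewer parasites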
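System: NIH/3T3 fibroblasts plus reporter T. cruzi. Medium: DMEM plus 2% FBS. Probe or stimulus: 5000 reporter trypomastigotes per well. Compound: single 50 nL compound addition per well in DMSO. Incubation: co-culture of at least 90 h after 3 h attachment. Detection: GalScreen β-gal luminescence, detergent lysis, 60 min. Evaluation: parasite load inhibition, %.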
NRP1-CendR mod = NRP-1/CendR interaction modulation | O14786 | FAM-RPARPAR peptide binding to NRP-1, fluorescence polarization | inhibition, % at 25 µM | 360,000 tested, 0.85% active;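 active = inhibition or corrected inhibition above about 18%, plus a signal ratio from 0.5 to 1.5, limit read from the data, passing the limit was not always enough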
Hits are given with their value; n = inactive; u = inconclusive; x = not tested or not shown.

SMILES	Yeast superoxide	V-ATPase pHluor	AI-2 QS modul	HIF act	T cruzi repl	NRP1-CendR mod
Nc1nc(SCC(=O)Nc2cccc(Oc3ccccc3)c2)n[nH]1	n	n	n	n	n	n
COc1cccc(NC(=O)COC(=O)/C=C/c2ccc(Cl)cc2Cl)c1	n	n	n	n	n	n
Cc1cc(C)c(-c2csc(NC(=O)c3cc([N+](=O)[O-])ccc3N3CCOCC3)n2)c(C)c1	n	n	n	n	66.1	n
CSc1cccc(CN2CCCC(CNC(=O)c3ccc(F)cc3)C2)c1 (centres undefined)	n	n	n	n	n	n
C#CCn1c(=NC(=O)c2ccc(S(=O)(=O)N3CCCc4ccccc43)cc2)sc2cc(S(N)(=O)=O)ccc21	n	n	n	n	55	n
O=C(NCc1ccncc1)C(=O)Nc1ccc2c(c1)OCO2	n	n	n	n	n	n
Cc1ccc(N2C(=O)c3cccc4c([N+](=O)[O-])ccc(c34)C2=O)c2cccnc12	n	n	n	n	n	n
Cc1cc(OCCCCCN2CCCC2)ccc1Cl	n	n	n	n	67	n
CCNC(=O)NC(=O)CSc1ccccc1F	n	n	n	n	n	35
S=C1NC(C23CC4CC(CC(C4)C2)C3)=CC(c2ccc3c(c2)OCO3)N1 (centres undefined)	n	n	n	n	69.7	n
Cc1ccc(S(=O)(=O)c2nc(NCc3ccc4c(c3)OCO4)sc2Cl)cc1	n	n	n	n	61	n
O=C(c1cc2nc(C3CC3)cc(C(F)(F)F)n2n1)N1CCCC1	n	n	n	n	n	n
CC(C)(C)C(=O)COC(=O)c1cc(-c2ccncc2)nc2ccccc12	n	n	n	n	n	27
CC(C)(C)n1ncc2c(=O)n(CC(=O)Nc3ccc4c(c3)OCO4)cnc21	n	n	n	n	n	n
O=C(NNC(=O)C(O)(c1ccccc1)c1ccccc1)C1CC1	n	n	n	31	n	n
COc1cc(CNc2ccc3[nH]c(=O)[nH]c3c2)cc(Br)c1OCc1ccccc1F	n	n	n	n	n	n
CCN(CC)CCn1c(SCC(=O)NCCC2=CCCCC2)nc2c(sc3ccccc32)c1=O	n	n	n	n	60.3	n
Cc1cc(N/N=C/c2ccccc2[N+](=O)[O-])nc(-n2nc(C)cc2C)n1	n	n	n	n	69	n
COc1ccc(C(=O)N/N=C(\Cc2ncc[nH]2)c2ccccc2)cc1	n	n	n	n	66	n
FC(F)(F)c1cccc(NC(=S)NCCN2CCOCC2)c1	n	n	n	n	n	n
CC(C)CCn1c(=O)c2ccccc2n2c(CN(C)Cc3ccccc3)nnc12	n	n	n	n	n	n
O=C1C=C(c2ccc(Oc3ccccc3)cc2)C[C@@H](c2ccc(Cl)cc2)C1	n	n	x	x	x	32
O=C(O)c1ccccc1SCC(=O)N1CCOCC1	n	n	n	n	n	n
CCC(=O)NCCn1c(C)cc2ccccc21	n	n	n	n	n	n
Cc1ccc2[nH]c(C)c(CCN(Cc3cccnc3)C(=S)NC(C)(C)C)c2c1	n	n	n	n	n	n
SMILES	Yeast superoxide	V-ATPase pHluor	AI-2 QS modul	HIF act	T cruzi repl	NRP1-CendR mod
CCOC(=O)Nc1nnc(-c2ccc(OC)cc2)s1	n	n	n	x	n	n
CCN(Cc1ccccc1)C(c1cccs1)c1nnnn1C1CCCCC1 (centres undefined)	n	n	n	n	56	n
CC(C)n1c(C(O)c2ccc3c(c2)OCO3)nc2ccccc21 (centres undefined)	n	n	n	n	n	n
COc1ccc(CCn2c(SCCN3CCCCC3)nc3ccccc3c2=O)cc1OC	n	n	n	n	66.6	n
Cn1c(N)c(S(=O)(=O)N2CCN(c3ccccc3Cl)CC2)c(=O)n(C)c1=O	n	n	n	n	n	27
CCOc1ccc(OCC)c(NC(=O)C2CCN(S(=O)(=O)c3cnc[nH]3)CC2)c1	n	n	x	n	n	21
Clc1ccc(OCCCN2CCCC2)cc1Cl	n	n	n	n	n	n
O=C1Nc2ccccc2Oc2cc([N+](=O)[O-])ccc21	n	n	n	n	67	n
Nc1nonc1C(=O)NCCN=Cc1ccccc1O	n	n	n	n	n	n
Cc1cc(=O)c2cc(NC(=O)c3ccccc3Cl)ccc2[nH]1	n	n	n	n	n	n
CC(=O)Nc1ccc(Nc2cc(C)nc3c(-c4ccccc4)c(C)nn23)cc1	n	n	n	n	n	n
Cc1cc(NC(=O)CCC(=O)N(Cc2ccco2)C2(C(=O)NC3CCCC3)CCCCC2)no1	n	n	n	n	n	19.4
COc1ccc(/C=N/NC(=O)Cn2nnc3ccccc32)cc1OC	n	n	-92	n	n	n
NC(=O)C1CCN(c2nc(-c3ccc4occc(=O)c4c3)cs2)CC1	n	n	x	x	x	25
C/C(Cn1nnc([N+](=O)[O-])n1)=N\NC(=O)c1ccncc1	n	n	n	n	57	n
Cc1nc2ccccn2c1C(=O)N/N=C/c1ccc([N+](=O)[O-])o1	n	n	u	n	71	n
Cc1cccc(OCC(=O)Nc2cc(C)c(C)cc2O)c1	n	n	n	n	n	n
COc1cccc(CN(C(=O)c2cccc(OC)c2)C2CCS(=O)(=O)C2)c1 (centres undefined)	n	n	n	n	n	n
COc1cc(C=CC(=O)c2cc(OC)c(OC)c(OC)c2)cc(OC)c1OC	x	n	x	x	x	n
Cc1cc(=O)oc2c(N)c(O)ccc12	n	n	n	x	n	n
O=C(NC1CCCC1)C(c1ccccc1)n1c(-c2cccc3ccccc23)nc2ccccc21 (centres undefined)	x	x	x	x	x	n
CN(C)c1nc(NCc2ccccc2)nc(SCC(=O)Nc2ccc(Cl)c(Cl)c2)n1	n	n	n	n	55	n
COC(=O)Cc1ccc(NC(=S)NCCCO)cc1	n	n	n	n	n	40
COc1ccc(CN2C(=O)CCC2(C)c2nnnn2-c2c(C)cccc2C)cc1 (centres undefined)	x	x	x	x	x	23.3
CCN1CCN(CCC(=O)Nc2cc(OC)ccc2OC)CC1	n	n	x	n	n	n
O=[N+]([O-])c1nn(-c2ccccc2)n(O)c1=NCCc1ccccc1	n	n	n	n	58	n
COc1ccc(S(=O)(=O)NCC2CCCN(CC(C)(C)C)C2)cc1 (centres undefined)	n	n	n	n	n	n
Cc1[nH]nc(-c2ccc(OCc3cnn(-c4ccccc4)c3)cc2O)c1Oc1ccc(F)cc1	n	n	n	n	n	n
Cc1ccc(NC(=S)NCCSc2ccc(Cl)cc2)cc1	n	n	n	n	n	n
O=C(CCc1nnc(Cc2ccc(-c3ccccc3)cc2)o1)NCCc1cccnc1	n	n	n	n	n	n
